Ecoli tolC: growth inhibitors of E. coli tolC mutant, primary screen, strain BW25113 ΔtolC::kan, 384-well; growth inhibition, % at 10 µM (by protocol); hit rate 2.2% among 65,000; OD615; AID 573, 2007;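 active means growth inhibition at or above a cutoff equal to the mean over every tested compound plus 3 SD, cut at about 60% in these data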;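 further: growth measured after 20 h incubation at 37 °C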
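test system = E. coli BW25113 ΔtolC::kan bacteria | medium = LB with kanamycin 50 µg/mL | signal = OD at 615 nm | schedule = 37 °C, 20 h exposure | evaluation = % inhibition of E. coli growth | compound dosing = one dose of 10 µM final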
Ecoli WT expand: growth inhibitors of wild-type E. coli, primary screen, strain BW25113, expanded library, OD600 | hit rate 0.15% among 98,000 | growth inhibition, % at 100 µM | OD600 absorbance;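 active means growth inhibition above about 50% at one test dose, limit read from the data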;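 further: growth measured after 20 h incubation at 37 °C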
PostGolgi ctrl: growth inhibition of yeast control strain, primary screen, counter-screen for post-Golgi transport modulator project; efflux-deficient yeast background strain, growth absorbance A615, 16 h; inhibition, % at 10 µM; hit rate 5% among 98,000
PostGolgi yeast: phenotypic screen on post-Golgi transport, primary screen; inhibition, % at 10 µM; post-Golgi transport phenotypic cell assay; hit rate 0.9% among 98,000;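 further: yeast cells grown in 1536-well plates; yeast grown about 18 h at 30C before absorbance read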
Cav3 T inh: Cav3.2 calcium influx blockers – cell-based, Fluo-4 calcium fluorescence, FDSS, MLSMR library, primary screen. hit rate 4% among 100,000. Voltage-dependent T-type calcium channel subunit alpha-1H (Homo sapiens), O95180. Cav3.2-expressing cells; stronger effect = lower value. B-score at 10 µM;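 active means single-dose well whose peak fluorescence ratio is a statistical outlier from its plate by either plate-standardised score or position-corrected B-score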
Each line names hits and unclear results; the compound was inactive in the other large screens. A selection: hits, their analogues and other compounds. The true share with any hit is near 8.4%. Unless noted, no stated cut-off is given here; in the data, active means inhibition above about 30%; inactive means the rest.

Cc1ccc(NCC(=O)N/N=C\c2ccc([N+](=O)[O-])o2)cc1	none (no result: Ecoli tolC)
CC(C)N(CCCNC(=O)CC1Oc2ccccc2NC1=O)Cc1ccccc1 (configuration not stated)	none
O=C(NCc1ccccc1)c1ccccc1OCC(=O)N1CCCCC1	none (no result: Ecoli tolC)
CCOC(=O)CSc1nnc(Cc2ccccc2)n1-c1ccc(C)cc1	none (no result: Ecoli tolC, Ecoli WT expand, PostGolgi ctrl, PostGolgi yeast)
N#CN=C1CCCCCN1CC(N)=O	none
O=C1N(CC(=O)N2CCc3ccccc32)CCN1Cc1ccc(Cl)cc1	Cav3 T inh -4.5
Cc1ccc(-c2nc(CSCC(=O)N3CCOCC3)c(C)o2)cc1	none
O=C(NCc1ccc2c(c1)OCO2)C1CC(=O)N(c2ccc(O)cc2)C1 (configuration not stated)	none
CCCCCCCCCNC(=O)[C@H](NC(=O)COc1ccccc1)[C@@H]1NC(C(=O)OC)C(C)(C)S1 (some centres not stated)	none (no result: Ecoli tolC, Ecoli WT expand, PostGolgi ctrl, PostGolgi yeast)
CCC(C(=O)Nc1ccccc1OC)n1c(C(=O)OC)cc2ccsc21 (configuration not stated)	Ecoli tolC 71
Cc1cccc(NC(=O)c2nc[nH]c2C(=O)N[C@@H](CCCCNC(=O)OC(C)(C)C)C(=O)OC(C)(C)C)c1	none (no result: Ecoli tolC, Ecoli WT expand, PostGolgi ctrl, PostGolgi yeast)
CCOC(=O)c1c(CN2CCCCC2)n(C)c2ccc(OC)c(S(=O)(=O)c3ccccc3)c12	none
CC1CC(C)CN(c2ncnc3c2cnn3Cc2ccc(Cl)cc2)C1 (configuration not stated)	Ecoli tolC 81, PostGolgi ctrl 51
CCOC(=O)Cc1csc(NC(=O)c2cccs2)n1	Cav3 T inh -5.4
CC(C)(C)c1ccc(-c2noc(CCC(=O)NCC3CCCO3)n2)cc1 (configuration not stated)	none (no result: Ecoli tolC)
O=C(Nc1ccc2c(c1)OCCO2)C1CCN(C(=O)c2ccccc2)CC1	PostGolgi ctrl 31 (no result: Ecoli tolC)
C=C(C)C1CC=C(C)/C(=N/NC(=O)CNc2ccc(OCC)cc2)C1 (configuration not stated)	none (no result: Ecoli tolC)
O=C(c1ccc(Cl)c(Cl)c1)c1cc(-c2ccccn2)c(N2CCOCC2)s1	PostGolgi ctrl 56 (no result: Ecoli tolC)
CN(C)CC(O)COc1cc2ccccc2cc1C(=O)N1CCCCC1 (configuration not stated)	none
CCc1cc2c(N3CCN(c4ccccc4)CC3)ncnc2s1	Ecoli tolC 93, PostGolgi ctrl 48
COC(=O)CN1C(=S)N(Cc2ccccc2)C(=O)C1CC(=O)Nc1ccc(Br)cc1 (configuration not stated)	PostGolgi ctrl 79 (no result: Ecoli tolC)
O=C(CSc1ncn[nH]1)OCN1C(=O)c2ccccc2C1=O	none
O=C(Cn1c(C(=O)NCc2ccco2)cc2sccc21)c1ccccc1	Ecoli tolC 64.7, PostGolgi ctrl 44.0 (no result: Cav3 T inh)
COc1cc(/C=N/Nc2nc(Nc3ccc(C)cc3)nc(-n3nc(C)cc3C)n2)cc(OC)c1OC	none (no result: Ecoli tolC)
Cc1ccc(N(CC(=O)NCCSCc2ccco2)S(=O)(=O)c2ccc(C)cc2)cc1	Cav3 T inh -5.3 (no result: Ecoli tolC)
CCCOc1ccc(C(=O)NNC(=S)NC(=O)c2cc(-c3ccccc3)nc3ccccc23)cc1	Cav3 T inh -7.3 (no result: Ecoli tolC)
C[C@@H]1C=C(C(=O)NC2CC2)O[C@H](OCc2ccc(CO)cc2)C1	none (no result: Ecoli tolC, Ecoli WT expand, PostGolgi ctrl, PostGolgi yeast)
C/C(=N\OC(=O)NC1CCCCC1)c1sc(-c2ccccc2)nc1C	PostGolgi ctrl 34 (no result: Ecoli tolC)
N#Cc1cn(-c2ccccc2)nc1-c1cc2ccccc2oc1=O	PostGolgi yeast 36
C=CCn1c2ccccc2c2nnc(SCC(=O)Nc3c(C)n(C)n(-c4ccccc4)c3=O)nc21	Cav3 T inh 3.79 (no result: Ecoli tolC)
Cc1ccc(C(=O)NNC(=S)NC(=O)COc2ccccc2)cc1	Ecoli WT expand 51, Cav3 T inh -5.2 (no result: Ecoli tolC)
Fc1ccc(C2=Nn3c(Cc4ccccc4F)nnc3SC2)cc1	none (no result: Ecoli tolC)
Cc1ccc(Cn2ccc(NC(=O)c3cc4nc5c(c(C(F)(F)F)n4n3)CCc3ccccc3-5)n2)cc1	none (no result: Ecoli tolC)
O=C(Nc1ccc(-n2nncc2-c2ccco2)cc1)c1ccc(F)cc1	none
Cc1cc(N2CCN(c3ccccc3Cl)CC2)n2cc(-c3ccccc3)nc2n1	PostGolgi ctrl 34.0, Cav3 T inh -4.33 (no result: Ecoli tolC)
CN1C(=O)C(CC(=O)Nc2ccc(F)cc2)N(CCCc2ccccc2)C1=S (configuration not stated)	Cav3 T inh -5.2 (no result: Ecoli tolC)
CC1CCN(CCOc2cc(Cl)ccc2Cl)CC1	PostGolgi yeast 49 (no result: Ecoli tolC)
CCc1nnc(NC(=O)c2ccc(S(=O)(=O)N3CCCc4ccccc43)cc2)o1	none (no result: Ecoli tolC)
Clc1ccc(-n2ncc3c(N4CCCCCC4)ncnc32)cc1	none (no result: Cav3 T inh)
O=P(OC1CCCCC1)(OC1CCCCC1)C(O)c1ccc(Cl)cc1Cl (configuration not stated)	none (no result: Ecoli tolC)
COc1ccc(-n2c(Cc3cccn3C)nnc2SCC(=O)Nc2cc(Cl)ccc2OC)cc1	Cav3 T inh -7.5
Cc1ccc(N2CCN(C(=O)c3ccccc3F)CC2)c(C)c1	PostGolgi ctrl 42
C#CCNC(=O)C1=C[C@H](C2CC2)C[C@H](OCCCCO)O1	none (no result: Ecoli tolC, Ecoli WT expand, PostGolgi ctrl, PostGolgi yeast)
O=C(/C=C/c1ccc([N+](=O)[O-])cc1)NCCSc1ccccc1	Cav3 T inh -3.8 (no result: Ecoli tolC)
Cc1ccc2c(c1)N(CC(=O)NCc1cccs1)C(=O)CO2	none
CC1(C)OC(=O)N(c2ccccc2)C12C=Cc1cc(Br)ccc1O2 (configuration not stated)	Cav3 T inh -6.2 (no result: Ecoli tolC)
CC(C)n1nc(C(=O)Nc2nnc(SCc3c(Cl)cccc3Cl)s2)c2ccccc2c1=O	none (no result: Ecoli tolC)
CCCCc1c(O)c2ccccc2[nH]c1=O	PostGolgi ctrl 43
CN1CCN(c2ccc(Cl)cc2NC(=O)c2cccc(S(=O)(=O)N(C)C)c2)CC1	none
CCN1C(=O)N(c2cccc3ccccc23)C(C)=CC1(C)C	Cav3 T inh -5.7 (no result: Ecoli tolC)
CNC(=S)N1CCN(c2ccc(OC)cc2)CC1	none (no result: Ecoli tolC)
CCC1CCCCN1C(=O)Cn1c(C(=O)OC)cc2ccsc21 (configuration not stated)	none
CSc1nc2c(c(=O)[nH]1)C(c1ccncc1)C(C(=O)OC(C)C)=C(C)N2 (configuration not stated)	none
CCOC(=O)c1c(NC(=O)CCc2ccc(CC)o2)sc(C)c1C	Cav3 T inh -4.5 (no result: Ecoli tolC)
COC(=O)NC1CCC(CC2CCC(NC(=O)OC)CC2)CC1 (configuration not stated)	PostGolgi ctrl 49 (no result: Ecoli tolC)
Nc1c(C(=O)NCC2CCCO2)c2nc3ccccc3nc2n1-c1ccccc1 (configuration not stated)	Cav3 T inh -5.6
O=S(=O)(c1ccc(Cl)cc1)N1CCCC1c1nc(-c2cccc(Cl)c2)no1 (configuration not stated)	PostGolgi ctrl 33 (no result: Ecoli tolC)
CCOc1cc(/C=N/n2cnnc2)ccc1OC(=O)c1cccc([N+](=O)[O-])c1	PostGolgi ctrl 36 (no result: Ecoli tolC)
CCOc1ccc(N2C(=O)Nc3ccccc3C2(O)C(=O)NCc2ccc3c(c2)OCO3)cc1 (configuration not stated)	none (no result: Ecoli tolC)
Cc1cccc(C)c1NC(=O)CNc1ccccc1	PostGolgi ctrl 37
O=C(NCc1ccco1)c1ccc2nc3sc4c(c3c(=O)n2c1)CCCC4	none
COc1ccc(NS(=O)(=O)c2ccc3oc(Nc4ccc5c(c4)OCCO5)nc3c2)cc1	Ecoli tolC 79
CSc1nnc(Cn2c(=O)sc3ccccc32)n1CCc1ccccc1	none
C=CCOCC(O)CS(=O)(=O)Cc1ccc(Cl)cc1 (configuration not stated)	none (no result: Ecoli tolC)
C(=N\n1cnnc1)/c1cn(Cc2ccccc2)c2ccccc12	none
